Measured values of several laboratories.
Protocols differ between the studies behind these lines.

| SMILES | tested on | assay | system | setting | endpoint | result |
| --- | --- | --- | --- | --- | --- | --- |
| O=C(O)c1cn(C2CC2)c2cc(N3CCNCC3)c(F)cc2c1=O | Micrococcus luteus | microbial growth | ATCC10240 | 5 µg/mL, 20 h | inhibition zone | 0 mm |
| OCC1CC(n2cnc3c(Cl)ncnc32)C1CO (stereo not drawn) | Severe acute respiratory syndrome coronavirus | plaque formation, inhibitor | Vero C1008 | – | IC50 | > 300 µM |
| Cc1c2cnccc2c(C)c2c1c1ccccc1n2Cc1ccccc1 | MDA-MB-468 | cell growth or viability, MTT | – | – | IC50 | 18 µM |
| OC[C@@H]1C[C@@H](O)[C@H](n2cnc3c(Cl)ncnc32)O1 | Severe acute respiratory syndrome coronavirus | plaque formation, inhibitor | Vero C1008 | – | IC50 | > 300 µM |
| COC(=O)c1cc(-c2cccc(NC(=O)Nc3ccccc3)c2)on1 | Escherichia coli | microbial growth, broth dilution | ATCC25922 | – | MIC | > 64 µg/mL |
| COc1ncnc2c1ncn2[C@@H]1O[C@H](CO)[C@@H](O)[C@H]1O | Severe acute respiratory syndrome coronavirus | plaque formation, inhibitor | Vero C1008 | – | IC50 | > 300 µM |
| Nc1ncnc2c([C@@H]3N[C@H](CO)[C@@H](O)[C@H]3O)c[nH]c12 | Severe acute respiratory syndrome coronavirus | viral replication, inhibitor | Vero 76 | 3 µM | inhibition | 0% |
| COC(=O)c1cc(-c2cccc(NC(=S)Nc3ccccc3)c2)on1 | Escherichia coli | microbial growth, broth dilution | ATCC25922 | – | MIC | > 64 µg/mL |
| CCCCCCCCCOc1ccc2[nH]cc(CCN)c2c1 | HN-6 | cell growth or viability | – | 72 h | IC50 | 15.9 µM |
| COC(=O)c1cc(-c2cccc(NC(=S)Nc3ccc(F)cc3)c2)on1 | Escherichia coli | microbial growth, broth dilution | ATCC25922 | – | MIC | > 64 µg/mL |
| OCC(CCn1cnc2c(Cl)ncnc21)COCc1ccccc1 (stereo not drawn) | Severe acute respiratory syndrome coronavirus | plaque formation, inhibitor | Vero C1008 | – | IC50 | > 300 µM |
| O=C(NCCc1c[nH]c2ccccc12)C(=O)c1cn(Cc2ccc(Cl)cc2)c2ccccc12 | C4-2 | cell growth or viability, MTT | – | – | IC50 | > 100 µM |
| COC(=O)c1cc(-c2cccc(NC(=S)Nc3ccc([N+](=O)[O-])cc3)c2)on1 | Escherichia coli | microbial growth, broth dilution | ATCC25922 | – | MIC | > 64 µg/mL |
| COc1ccc2c(C(=O)C(=O)NCCc3c[nH]c4ccccc34)cn(Cc3ccc(Cl)cc3)c2c1 | C4-2 | cell growth or viability, MTT | – | – | IC50 | > 100 µM |
| COC(=O)c1cc(-c2cccc(NC(=O)Nc3cccc(F)c3)c2)on1 | Escherichia coli | microbial growth, broth dilution | ATCC25922 | – | MIC | > 64 µg/mL |
